{"data": "Published values of several laboratories", "MAL12": "Alpha-glucosidase MAL12 (MAL12, Saccharomyces cerevisiae S288c, UniProt P53341)", "note": "Lines come from different studies, so protocols differ."}
{"Compound": "C=C1CC[C@]2(C(=O)O[C@@H]3O[C@H](CO[C@@H]4O[C@H](CO)[C@@H](O[C@@H]5O[C@@H](C)[C@H](O)[C@@H](O)[C@H]5O)[C@H](O)[C@H]4O)[C@@H](O)[C@H](O)[C@H]3O)CC[C@]3(C)C(=CC[C@@H]4[C@@]5(C)CC[C@H](O[C@@H]6OC[C@H](O)[C@H](O)[C@H]6O[C@@H]6O[C@@H](C)[C@H](O)[C@@H](O)[C@H]6O)C(C)(C)[C@@H]5CC[C@]43C)[C@@H]2C1", "target": "MAL12", "read-out": "enzyme activity", "action": "inhibitor", "IC50": "0.74 µM"}
{"Compound": "Cc1cccc(NC(=O)Cn2cc(CSc3nc4ccccc4cc3/C=N/NC(N)=S)nn2)c1", "target": "MAL12", "read-out": "enzyme activity", "action": "inhibitor", "IC50": "247 µM"}
{"Compound": "COc1cc(C(c2c(O)c3ccccc3oc2=O)c2c(O)c3ccccc3oc2=O)ccc1OCc1cn(CC(=O)Nc2ccc(C)cc2)nn1", "target": "MAL12", "read-out": "enzyme activity", "action": "inhibitor", "technique": "absorbance", "IC50": "41.1 µM"}
{"Compound": "Nc1ncnc2c1ncn2[C@@H]1O[C@H](CO)[C@@H](O)[C@H]1O", "target": "Solute carrier family 22 member 6 (SLC22A6, Homo sapiens, UniProt Q4U2R8)", "read-out": "transporter uptake", "action": "inhibitor", "technique": "radiometric", "setting": "oocytes", "IC50": "> 1000 µM"}
{"Compound": "Cc1ccccc1NC(=O)Cn1cc(CSc2nc3ccccc3cc2/C=N/NC(N)=S)nn1", "target": "MAL12", "read-out": "enzyme activity", "action": "inhibitor", "IC50": "354 µM"}
{"Compound": "CC(=O)OC[C@H]1O[C@@H](OC[C@H]2O[C@@H](OC(=O)[C@]34CCC(C)(C)C[C@H]3C3=CC[C@@H]5[C@@]6(C)CC[C@H](O[C@@H]7OC[C@H](O)[C@H](O)[C@H]7O[C@@H]7O[C@H](CO)[C@@H](O)[C@H](O)[C@H]7O)C(C)(C)[C@@H]6CC[C@@]5(C)[C@]3(C)CC4)[C@H](O)[C@@H](O)[C@@H]2O)[C@H](O)[C@@H](O)[C@@H]1O[C@@H]1O[C@@H](C)[C@H](O)[C@@H](O)[C@H]1O", "target": "MAL12", "read-out": "enzyme activity", "action": "inhibitor", "IC50": "0.75 µM"}
{"Compound": "Cc1cccc(NC(=O)Cn2cc(CSc3nc4ccccc4cc3/C=N/NC(N)=S)nn2)c1C", "target": "MAL12", "read-out": "enzyme activity", "action": "inhibitor", "IC50": "247 µM"}
{"Compound": "C[C@@H]1O[C@@H](O[C@H]2[C@H](O[C@H]3CC[C@@]4(C)[C@@H](CC[C@]5(C)[C@@H]4CC=C4[C@@H]6CC(C)(C)CC[C@]6(C(=O)O[C@@H]6O[C@H](CO[C@@H]7O[C@H](CO)[C@@H](O)[C@H](O)[C@H]7O)[C@@H](O)[C@H](O)[C@H]6O)CC[C@]45C)[C@]3(C)CO)OC[C@H](O)[C@@H]2O)[C@H](O)[C@H](O)[C@H]1O", "target": "MAL12", "read-out": "enzyme activity", "action": "inhibitor", "IC50": "1.74 µM"}
{"Compound": "Cc1ccc(NC(=O)Cn2cc(CSc3nc4ccccc4cc3/C=N/NC(N)=S)nn2)cc1", "target": "MAL12", "read-out": "enzyme activity", "action": "inhibitor", "IC50": "490 µM"}
{"Compound": "COc1cc(C(c2c(O)c3ccccc3oc2=O)c2c(O)c3ccccc3oc2=O)ccc1OCc1cn(CC(=O)Nc2ccccc2C)nn1", "target": "MAL12", "read-out": "enzyme activity", "action": "inhibitor", "technique": "absorbance", "IC50": "50.2 µM"}
{"Compound": "Cc1ccc2oc(=O)cc(NCCO)c2c1", "target": "Alpha-1A adrenergic receptor (ADRA1A, Homo sapiens, UniProt P35348, I178V)", "read-out": "calcium signal", "action": "antagonist", "IC50": "331 µM"}
{"Compound": "CC(C)C[C@H](NC(=O)[C@H](Cc1ccccc1)NC(=O)OCc1ccccc1)C(=O)C=O", "target": "Cathepsin S (CTSS, Homo sapiens, UniProt P25774)", "read-out": "enzyme activity", "action": "inhibitor", "technique": "fluorescence", "IC50": "0.15 µM"}
{"Compound": "COc1cc(C(c2c(O)c3ccccc3oc2=O)c2c(O)c3ccccc3oc2=O)ccc1OCc1cn(CC(=O)Nc2cccc([N+](=O)[O-])c2)nn1", "target": "MAL12", "read-out": "enzyme activity", "action": "inhibitor", "technique": "absorbance", "IC50": "16.3 µM"}
{"Compound": "Cc1ccc2[nH]c(=O)c(CNC3CCCCC3)cc2c1", "target": "Alpha-1A adrenergic receptor (ADRA1A, Homo sapiens, UniProt P35348, M292L)", "read-out": "calcium signal", "action": "antagonist", "IC50": "11 µM"}
